# Test results published in ChEMBL document CHEMBL5150070, “Tricyclic SpiroLactams Kill Mycobacteria In Vitro and In Vivo by Inhibiting Type II NADH Dehydrogenases” (J Med Chem, 2022).
# How the values were obtained:
# [1] = tested on: Mycobacterium tuberculosis; test: Bactericidal activity against Non-replicating Mycobacterium tuberculosis ss18b-lux assessed as decrease in colony forming unit measured at 0.6 uM after 1 weeks; type: functional
# Outline: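 Streptomycin-dependent 18b-lux starved of streptomycin for 14 days (OD600 reset to 0.2 on days 7 and 13) to become non-replicating. Diluted to OD600 0.15 on dispensed compound and held at 37°C. On day 7, active wells plated on 7H11-OADC with 50 µg/mL streptomycin and incubated up to 8 weeks for cfu.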
# [2] = tested on: Mycobacterium tuberculosis; test: Bactericidal activity against Non-replicating Mycobacterium tuberculosis ss18b-lux model assessed as decrease in luminescence at 10 to 10000 nM; type: functional, organism-based; settings: dose 10-10000 nM, TDE = time-dependent effect
# Outline: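 Non-replicating streptomycin-starved 18b-lux (14-day starvation) diluted to OD600 0.15 in white 96-well plates with compound and incubated at 37°C. Luminescence read on days 1, 2, 5 and 7 and expressed relative to no-antibiotic controls (n ≥ 3).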
# [3] = tested on: Mycobacterium tuberculosis; test: Antimycobacterial activity against Mycobacterium tuberculosis H37Rv infected in human A-THP1 macrophages assessed as viability of infected macrophages incubated for 96 hrs by fluorescence microplate assay; type: functional, organism-based
# Outline: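 THP-1 cells differentiated with 50 ng/mL PMA for 72 h, infected with log-phase H37Rv (MOI 10, 2 h), and extracellular bacteria killed with 50 µg/mL amikacin for 1 h. Cells detached and seeded at 5×10⁵/mL in RPMI-10% FBS with PMA onto pre-dispensed compound, 96 h at 37°C, 5% CO₂. Macrophage viability by 0.05% resazurin fluorescence.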
structure (smiles),measurement,setting,value
CO[C@H]1/C=C/O[C@@]2(C)Oc3c(C)c(O)c4c(O)c(c(/C=N/N5CCN(C)CC5)c(O)c4c3C2=O)NC(=O)/C(C)=C\C=C\[C@H](C)[C@H](O)[C@@H](C)[C@@H](O)[C@@H](C)[C@H](OC(C)=O)[C@@H]1C [RIFAMPIN],Activity,[1],1 log10CFU
same,Activity,[2],Tde
same,IC50,[3],91 nM
